The source of these data is PubChem BioAssay.

The nature of assay [1]: reduced viability of SK-BR-3 breast cancer cells – cell-based, 24 h, human, pilot screen (AID 572;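 active means viability at or below 10% of carrier control in both of two separate runs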;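 further: compound exposure lasted between 18 and 24 h rather than exactly 24 h; 100% = carrier-treated control wells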). The conditions noted are these: SK-BR-3 viability, CellTiter-Glo luminescence, at 10 µM, stronger effect = lower value.
Assay [2] in a line: HUVEC growth inhibition – cell-based, human, primary screen (AID 575;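 active means viability at or below 30% in both replicate assays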;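 further: 100% = median of untreated cell wells with 0.1% DMSO on each plate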). Conditions: HUVEC proliferation, CellTiter-Glo luminescence, 72 h; at 10 µM; stronger effect = lower value. Summed up: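 Assay system: primary human umbilical vein endothelial cells / Buffer or medium: endothelial basal medium with 2% FBS plus growth supplements / Compound dosing: one dose, 10 µM final, 0.1% DMSO / Timing: 72 h treatment at 37 °C / Signal: CTG luminescence / Benchmarks: 32 DMSO-only cell-control wells (high), 32 MePR drug-control wells (low) per plate / Plate: collagen-coated 384-well format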

The nature of assay [3]: H69AR cell proliferation blockers – human, duplicate replicates, primary screen (AID 580;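 active means viability at or under a set limit in both replicates, limit being median viability minus 3 SD, cut at about 48% in these data, passing the limit was not always enough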;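 further: 100% = mean luminescence of untreated wells and 0% = no signal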). The conditions noted are these: H69AR lung tumor cells viability, ATP luminescence, 72 h; at 10 µM; stronger effect = lower value.
Assay [4] is described as follows: MRP1 drug-resistance reversers in H69AR cells – cell-based, doxorubicin co-treatment, pilot screen (AID 601;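 active means viability loss from added drug above about 55%, and viability with drug at most 40%, in both replicates, limit read from the data, passing the limit was not always enough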). Conditions: CellTiter-Glo, 72 h, at 10 µM; for differential viability (reversal): stronger effect = higher value.
Assay [5] in a line: yeast transport mutant growth inhibition pilot in 384-well plates, post-Golgi transport modulator project (AID 636; in the data active means inhibition above about 31%). Conditions: absorbance 615 nm, about 18 h, stronger effect = higher value.
Assay [6] in a line: growth suppression of yeast trafficking mutant, preliminary HTS, modulators of trafficking downstream of Golgi apparatus project, 1536-format plate, OD 615 nm (AID 637). The conditions noted are these: yeast transport mutant growth, absorbance 615 nm, 18 h; stronger effect = higher value.
Setting [7] is: H69AR cells + 2 uM doxorubicin, measured here: viability with 2 uM doxorubicin, stronger effect = lower value.
The mark [8] stands for this setting: H69AR cells, compound alone cytotoxicity.

Each structure is given as a SMILES string. Active and inactive are the calls of the source. Unless noted, no stated cut-off is given here; in the data, active means inhibition above about 30%; inactive means the rest.

Consider `CCCn1c(=O)c2[nH]c(C3CCCC3)nc2n(CCC)c1=O`, for which the viability in assay [1] was 100% (inactive); in assay [2], 77.3% (inactive); in assay [3], 70.7% (inactive); in assay [4] (setting [7]) it was 19.9%; in assay [4] (setting [8]) it was 70.7%. In assay [4] (H69AR cells + 2 uM doxorubicin), the differential viability (reversal) is 50.8% (inactive). The inhibition in assay [5] is -1.3% (inactive); in assay [6], -1% (inactive).

Regarding `CCCCNc1cc(C(=O)O)cc(S(N)(=O)=O)c1Oc1ccccc1`, the viability in assay [1] is 121% (inactive); in assay [2] it was 87% (inactive); in assay [3], 114% (inactive); in assay [4] (setting [7]) it was 90.5%; in assay [4] (setting [8]), 114%. Further, the differential viability (reversal) in assay [4] (H69AR cells + 2 uM doxorubicin) was 23.6% (inactive). Further, the inhibition in assay [5] is -1.56% (inactive); in assay [6] it was 7.17% (inactive).

As to `O=C(NCc1cccnc1)/C(=N\O)c1ccccc1`, the viability in assay [1] was 73% (inactive); in assay [2], 111% (inactive); in assay [3] it was 98.8% (inactive); in assay [4] (setting [7]), 85.6%; in assay [4] (setting [8]) it was 98.8%. The differential viability (reversal) in assay [4] (H69AR cells + 2 uM doxorubicin) was 13.2% (inactive). The figures for the inhibition in assay [5] and in assay [6] were -6.08% (inactive) and -3.82% (inactive), respectively.

Turning to `O=C(CSc1ccccc1C(=O)NCCCN1CCCC1=O)NCc1ccco1`, the viability in assay [1] is 108% (inactive); in assay [2], 102% (inactive); in assay [3], 82.3% (inactive); in assay [4] (setting [7]) it was 80%; in assay [4] (setting [8]) it was 82.3%. Moreover, the differential viability (reversal) in assay [4] (H69AR cells + 2 uM doxorubicin) is 2.32% (inactive). In addition, the results for the inhibition in assay [5] and in assay [6] were -3.6% (inactive) and 6% (inactive), respectively.

Take `c1cncc(C2Nc3ccccc3-c3nc4ccccc4n32)c1` (stereo not drawn): the viability is 90% (inactive) in assay [1]; 98.1% (inactive) in assay [2]; 78.7% (inactive) in assay [3]; 90.9% in assay [4] (setting [7]); 78.7% in assay [4] (setting [8]). Moreover, in assay [4] (H69AR cells + 2 uM doxorubicin), the differential viability (reversal) is -12.2% (inactive). Also, the inhibition in assay [5] was -2.53% (inactive); in assay [6] it was 0.91% (inactive).

As to `Cc1nc(-c2ccccc2)sc1C(N)=O`, the viability in assay [1] is 107% (inactive); in assay [2], 96.4% (inactive); in assay [3] it was 94.4% (inactive); in assay [4] (setting [7]), 106%; in assay [4] (setting [8]), 94.4%. For the same compound, the differential viability (reversal) in assay [4] (H69AR cells + 2 uM doxorubicin) was -12.1% (inactive). Also, the inhibition is -3.29% (inactive) in assay [5] and 12.6% (inactive) in assay [6].

On to `O=S(=O)(NCc1cn2ccccc2n1)c1cc(F)ccc1F`, for which the viability in assay [1] is 107% (inactive); in assay [2] it was 89.9% (inactive); in assay [3] it was 96.6% (inactive); in assay [4] (setting [7]), 87.2%; in assay [4] (setting [8]), 96.6%. The differential viability (reversal) in assay [4] (H69AR cells + 2 uM doxorubicin) was 9.41% (inactive). The figures for the inhibition in assay [5] and in assay [6] were -5.68% (inactive) and -6.36% (inactive), respectively.

Regarding `Cn1c(=O)[nH]c(=O)c2c1nc(Br)n2CCCSc1nc2ccccc2o1`, the viability is 89% (inactive) in assay [1]; 36.2% (inactive) in assay [2]; 23.8% (active) in assay [3]; 33.3% in assay [4] (setting [7]); 23.8% in assay [4] (setting [8]). Also, the differential viability (reversal) in assay [4] (H69AR cells + 2 uM doxorubicin) was -9.42% (inactive). In addition, the inhibition in assay [5] was -4.13% (inactive); in assay [6] it was -4.55% (inactive).

With `NCCCCCc1nnc(SC/C=C/c2ccccc2)o1`, the viability in assay [1] was 99% (inactive); in assay [2], 73.8% (inactive); in assay [3], 89.9% (inactive); in assay [4] (setting [7]), 86.9%; in assay [4] (setting [8]) it was 89.9%. In assay [4] (H69AR cells + 2 uM doxorubicin), the differential viability (reversal) is 3.04% (inactive). Moreover, the inhibition in assay [5] was -6.85% (inactive); in assay [6], 18.2% (inactive).

Take `O=C(O)c1cc(-c2ccccc2)nc2ccccc12`: the viability in assay [1] is 91% (inactive); in assay [2] it was 92.7% (inactive); in assay [3] it was 76.7% (inactive); in assay [4] (setting [7]), 74.6%; in assay [4] (setting [8]) it was 76.7%. In addition, in assay [4] (H69AR cells + 2 uM doxorubicin), the differential viability (reversal) was 2.04% (inactive). In addition, the inhibition in assay [5] is 2.99% (inactive); in assay [6] it was 4.83% (inactive).

With `COc1cccc(-c2nnc(NC(=O)Cc3cccs3)s2)c1`, the viability in assay [1] is 88% (inactive); in assay [2], 84.8% (inactive); in assay [3], 82.6% (inactive); in assay [4] (setting [7]), 96.8%; in assay [4] (setting [8]), 82.6%. Further, the differential viability (reversal) in assay [4] (H69AR cells + 2 uM doxorubicin) is -14.2% (inactive). The inhibition is -5.34% (inactive) in assay [5] and 5.16% (inactive) in assay [6].
